Here are results for three compounds from paper PMC4084507 (Chembiochem : a European journal of chemical biology, 2014).

Structures are written as SMILES. Like-named read-outs stand apart in the source and are kept apart here.

The target of one assay is AtsB (Mycobacterium tuberculosis, UniProt O65931). As to conditions: 10 µM probe, 7-8 min; native gel-resolved lysate.
Assay [1] deals with Helix pomatia sulfatase. Description: fluorogenic hydrolysis assay. Type of assay: biochemical. As to conditions: read-out: Helix pomatia ^[b]; potassium acetate buffer pH 5.0, 37 °C. The method, boiled down:
(§1)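 Commercial Helix pomatia sulfatase was incubated with the fluorogenic sulfate substrate in potassium acetate buffer (pH 5.0) at 37 °C. Formation of the released fluorophore was monitored over time. Substrate-only reactions without enzyme served as the background control. KM and Vmax (pmoles/sec) were derived from the kinetics, and Vmax/KM was calculated from them.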

The subject of assay [2] is Helix pomatia sulfatase. Kind of assay: fluorogenic hydrolysis assay. Type of assay: biochemical. To be noted: read-out: Helix pomatia ^[b]; potassium acetate buffer pH 5.0, 37 °C. The method, boiled down: as §1
This is another data set of the same source.

For the compound `CC1(C)C2=C(Cl)C(=O)C(Cl)=CC2=Nc2ccc(OS(=O)(=O)O)cc21` [DDAO-sulfate], the “in-gel fluorescence after native gel of lysate” value on AtsB was “AtsB can hydrolyze both RS and DDAO-sulfate, but not MFS”. On to `COc1ccc2c(c1)Oc1cc(OS(=O)(=O)O)ccc1C21OC(=O)c2ccccc21` (stereo not shown) [MFS], for which the Km in the assay with Helix pomatia sulfatase [1] is 24.8 ± 2.2 µM. Turning to `O=c1ccc2nc3ccc(OS(=O)(=O)O)cc3oc-2c1` [RS], in the assay on Helix pomatia sulfatase [2], the Km came to 17.5 ± 0.9 µM. In addition, the “in-gel fluorescence after native gel of lysate” value at AtsB was “AtsB can hydrolyze both RS and DDAO-sulfate, but not MFS”.
